Reference: PMC3312100 (Frontiers in Systems Neuroscience, 2012)
Entries after “also recorded” stand apart in the source; their conditions may differ.

Legend:
[1] = Fluorescence characterization; type: physicochemical; settings: for Fluorescence emission intensity (in words): Figure 2, Appendix
Outline: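 Test compound was dissolved at 10 mM in buffer (12.5 mM MgCl2, 100 mM NaCl, 75 mM Tris/HCl, pH 7.4). Absorption and emission spectra were recorded on a fluorometer at room temperature. Emission spectra used 405 nm excitation.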

[2] = biological target: human histamine H3 receptor (Homo sapiens, UniProt Q9Y5N1); assay: [3H]Nα-methylhistamine competition binding assay, membranes of HEK-293 cells; settings: for Selectivity for hH3R over hH1R and hH4R (in words): comparison of Ki values of Table 1
Outline: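 Membranes came from HEK-293 cells stably expressing recombinant hH3R, with protein measured by Bradford. They were incubated with 2 nM [3H]Nα-methylhistamine and test compound from 0.01 nM to 100 μM at seven concentrations. Non-specific binding was defined with 10 μM pitolisant. Values are means of at least three independent experiments, each in triplicate.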

human histamine H3 receptor, sequence (Q9Y5N1 whole entry): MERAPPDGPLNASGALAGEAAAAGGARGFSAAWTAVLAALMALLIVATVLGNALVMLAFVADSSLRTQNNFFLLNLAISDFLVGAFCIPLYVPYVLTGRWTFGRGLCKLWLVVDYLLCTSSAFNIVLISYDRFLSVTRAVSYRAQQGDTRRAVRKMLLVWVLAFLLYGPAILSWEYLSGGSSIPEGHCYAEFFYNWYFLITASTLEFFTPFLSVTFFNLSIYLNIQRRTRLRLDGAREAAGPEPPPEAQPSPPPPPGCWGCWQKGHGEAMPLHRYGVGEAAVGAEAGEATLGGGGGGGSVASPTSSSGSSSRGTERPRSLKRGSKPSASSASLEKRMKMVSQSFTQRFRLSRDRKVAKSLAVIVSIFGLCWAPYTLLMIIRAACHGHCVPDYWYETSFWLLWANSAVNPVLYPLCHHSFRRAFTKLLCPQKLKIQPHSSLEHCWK

Area of the fluorescence spectrum of emission [1]	Affinity at the human histamine H3 receptor (in words) [2]	Compound	Fluorescence emission intensity (in words) [1]	Selectivity for hH3R over hH1R and hH4R (in words) [2]
yellow area	–	CN(C)c1ccc(/C=C2\CCc3cc(OCCCN4CCCCC4)ccc3C2=O)cc1 [Compound 3, (E)-2-(4-(Dimethylamino)benzylidene)-6-(3-(piperidin-1-yl)propoxy)-1-tetralone]	–	–
yellow area	–	CN(C)c1ccc(/C=C2\CCc3ccc(OCCCN4CCCCC4)cc3C2=O)cc1 [Compound 4, (E)-2-(4-(Dimethylamino)benzylidene)-7-(3-(piperidin-1-yl)propoxy)-1-tetralone]	–	–
–	–	CN(C)c1ccc(/C=C/C=C2\CCc3cc(OCCCN4CCCCC4)ccc3C2=O)cc1 [Compound 5, (E)-2-((E)-3-(4-(Dimethylamino)phenyl)allylidene)-6-(3-(piperidin-1-yl)propoxy)-1-tetralone]	emits more intensive	less selective chalcone; also recorded: not as selective as compound 9
–	–	O=C1CCCc2ccc(OCc3ccc(OCCCN4CCCCC4)cc3)cc21 [Compound 8, 7-(4-(3-(Piperidin-1-yl)propoxy)benzyloxy)-1-tetralone]	–	one of the highest selectivity
yellow area	highest affinity	CN(C)c1ccc(/C=C2\CCc3cc(OCc4ccc(OCCCN5CCCCC5)cc4)ccc3C2=O)cc1 [Compound 9, (E)-2-(4-(Dimethylamino)benzylidene)-6-(4-(3-(piperidin-1-yl)propoxy)benzyloxy)-1-tetralone]	most intense compound; also recorded: highest intensity of all synthesized compounds	most selective compound in the fluorescent chalcone series; also recorded: most human histamine H3 receptor selective
yellow area	–	CN(C)c1ccc(/C=C2\CCc3ccc(OCc4ccc(OCCCN5CCCCC5)cc4)cc3C2=O)cc1 [Compound 10, (E)-2-(4-(Dimethylamino)benzylidene)-7-(4-(3-(piperidin-1-yl)propoxy)benzyloxy)-1-tetralone]	–	–
